ChEMBL document CHEMBL5696442, “Discovery of type II inhibitors of TGFβ-activated kinase 1 (TAK1) and mitogen-activated protein kinase kinase kinase kinase 2 (MAP4K2)” (J Med Chem, 2015)
Active and inactive are the calls of the source. The calls are words filed in the database; no cut-off is given here.

Experiments:
[1] = target: T1, Mitogen-activated protein kinase kinase kinase kinase 2 (Homo sapiens) (UniProt Q12851); assay: Inhibition of MAP4K2 Lys1 labeling site in human A-375 cells at 0.5 uM by KiNativ Profiling analysis relative to control; type: cell-based
T1 sequence (whole entry): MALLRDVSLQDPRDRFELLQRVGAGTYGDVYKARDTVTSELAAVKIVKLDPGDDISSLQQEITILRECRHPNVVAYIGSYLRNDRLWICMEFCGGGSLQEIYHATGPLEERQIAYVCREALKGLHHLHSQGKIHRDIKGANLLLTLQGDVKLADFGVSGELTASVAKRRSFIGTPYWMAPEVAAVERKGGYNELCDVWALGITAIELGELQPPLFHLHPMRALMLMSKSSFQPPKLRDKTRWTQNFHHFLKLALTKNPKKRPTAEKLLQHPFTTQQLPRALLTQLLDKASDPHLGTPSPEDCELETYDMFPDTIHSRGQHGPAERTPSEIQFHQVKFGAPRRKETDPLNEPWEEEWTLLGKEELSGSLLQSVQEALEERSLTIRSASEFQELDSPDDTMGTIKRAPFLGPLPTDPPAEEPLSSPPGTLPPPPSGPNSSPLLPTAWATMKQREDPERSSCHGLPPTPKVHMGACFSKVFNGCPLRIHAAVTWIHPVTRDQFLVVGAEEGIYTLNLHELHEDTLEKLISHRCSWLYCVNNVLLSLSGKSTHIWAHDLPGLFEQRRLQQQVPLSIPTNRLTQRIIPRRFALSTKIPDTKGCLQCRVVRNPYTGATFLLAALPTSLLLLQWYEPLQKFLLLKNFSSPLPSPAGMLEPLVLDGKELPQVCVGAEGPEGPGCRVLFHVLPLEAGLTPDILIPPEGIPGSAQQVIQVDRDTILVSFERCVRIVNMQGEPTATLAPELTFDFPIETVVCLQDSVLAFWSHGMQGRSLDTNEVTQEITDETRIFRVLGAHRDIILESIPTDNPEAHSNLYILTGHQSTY

[2] = target: T2, Mitogen-activated protein kinase kinase kinase 7 (Homo sapiens) (UniProt O43318); assay: Inhibition of TAK1 Lys2 labeling site in human A-375 cells at 0.5 uM by KiNativ Profiling analysis relative to control; type: cell-based
T2 sequence (whole entry): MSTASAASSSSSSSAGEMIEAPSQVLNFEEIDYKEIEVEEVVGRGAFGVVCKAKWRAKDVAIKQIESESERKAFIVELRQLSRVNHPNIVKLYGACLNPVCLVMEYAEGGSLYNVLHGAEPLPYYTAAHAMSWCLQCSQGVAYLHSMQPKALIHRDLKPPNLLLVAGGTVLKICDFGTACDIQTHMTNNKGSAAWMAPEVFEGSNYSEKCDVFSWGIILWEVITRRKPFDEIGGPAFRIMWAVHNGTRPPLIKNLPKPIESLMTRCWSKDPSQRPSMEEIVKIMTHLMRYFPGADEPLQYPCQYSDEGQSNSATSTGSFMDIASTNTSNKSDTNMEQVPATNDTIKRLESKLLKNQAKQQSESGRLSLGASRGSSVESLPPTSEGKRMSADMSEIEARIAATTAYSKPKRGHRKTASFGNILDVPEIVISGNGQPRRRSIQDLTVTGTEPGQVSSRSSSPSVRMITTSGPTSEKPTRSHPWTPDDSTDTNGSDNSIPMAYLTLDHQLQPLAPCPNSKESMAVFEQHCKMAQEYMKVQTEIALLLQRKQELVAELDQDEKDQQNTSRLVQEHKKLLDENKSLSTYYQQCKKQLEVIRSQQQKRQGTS

[3] = target: T3, Mitogen-activated protein kinase kinase kinase kinase 2 (Homo sapiens, UniProt Q12851); assay: Inhibition of MAP4K2 (unknown origin) Lys1 labeling site by KiNativ Profiling analysis
T3 sequence (Q12851 whole entry): T1 sequence (whole entry)

[4] = target: T4, Mitogen-activated protein kinase kinase kinase 7 (Homo sapiens, UniProt O43318); assay: Inhibition of TAK1 (unknown origin) Lys2 labeling site by KiNativ Profiling analysis
T4 sequence (O43318 whole entry): T2 sequence (whole entry)

[5] = test system: L929; assay: Inhibition of TNF alpha induced IKKalpha/beta phosphorylation level in mouse L929 cells at 100 nM preincubated for 30 mins followed by TNF alpha stimulation and measured after 5 mins by Western blot analysis; type: functional, cell-based
Method in brief: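 Mouse L929 cells were pretreated with compound at 100 nM for 30 min, then stimulated with TNFα for 5 min. Lysates were Western blotted for phospho-IKKα/β, with tubulin as loading control.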

[6] = test system: BaF3; assay: Antiproliferative activity against parental mouse BaF3 cells assessed reduction in cell viability measured after 48 hrs by Celltiter-glo assay; type: functional, cell-based; settings: BaF3, 48 h
[7] = target: T5, Mitogen-activated protein kinase 14 (Homo sapiens, UniProt Q16539); assay: Inhibition of p38 alpha (unknown origin) by KiNativ Profiling analysis
T5 sequence (Q16539 whole entry): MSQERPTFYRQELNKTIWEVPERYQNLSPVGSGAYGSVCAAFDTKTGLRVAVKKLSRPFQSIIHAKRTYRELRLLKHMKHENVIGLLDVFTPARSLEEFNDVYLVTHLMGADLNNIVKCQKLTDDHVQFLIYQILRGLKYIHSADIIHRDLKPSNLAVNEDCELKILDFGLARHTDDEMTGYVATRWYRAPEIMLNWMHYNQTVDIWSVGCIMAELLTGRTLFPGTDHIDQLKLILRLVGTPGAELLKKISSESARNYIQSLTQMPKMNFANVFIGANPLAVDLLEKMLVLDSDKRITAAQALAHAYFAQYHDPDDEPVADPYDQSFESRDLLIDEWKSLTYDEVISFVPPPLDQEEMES

[8] = target: T6, Tyrosine-protein kinase CSK (Homo sapiens, UniProt P41240); assay: Inhibition of CSK (unknown origin) ACT labeling site by KiNativ Profiling analysis
Target sequence in this assay (P41240 whole entry): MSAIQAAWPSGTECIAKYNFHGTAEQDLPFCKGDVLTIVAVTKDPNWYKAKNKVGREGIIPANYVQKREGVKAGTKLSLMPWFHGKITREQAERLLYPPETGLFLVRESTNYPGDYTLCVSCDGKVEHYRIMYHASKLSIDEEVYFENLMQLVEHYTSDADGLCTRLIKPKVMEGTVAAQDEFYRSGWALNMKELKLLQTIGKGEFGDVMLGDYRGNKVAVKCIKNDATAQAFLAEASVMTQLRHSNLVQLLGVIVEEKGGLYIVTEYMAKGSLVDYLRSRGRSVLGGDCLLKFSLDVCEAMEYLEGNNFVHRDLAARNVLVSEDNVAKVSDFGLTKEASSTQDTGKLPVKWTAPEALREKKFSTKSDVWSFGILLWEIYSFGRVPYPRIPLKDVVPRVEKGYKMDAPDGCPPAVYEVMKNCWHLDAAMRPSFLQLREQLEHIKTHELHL

[9] = target: T7, Tyrosine-protein kinase ABL1 (Homo sapiens, UniProt P00519); assay: Inhibition of ABL Lys1 labeling site in human Huh-7 cell lysate at 1 uM by KiNativ Profiling analysis relative to control; type: subcellular
T7 sequence (P00519 whole entry): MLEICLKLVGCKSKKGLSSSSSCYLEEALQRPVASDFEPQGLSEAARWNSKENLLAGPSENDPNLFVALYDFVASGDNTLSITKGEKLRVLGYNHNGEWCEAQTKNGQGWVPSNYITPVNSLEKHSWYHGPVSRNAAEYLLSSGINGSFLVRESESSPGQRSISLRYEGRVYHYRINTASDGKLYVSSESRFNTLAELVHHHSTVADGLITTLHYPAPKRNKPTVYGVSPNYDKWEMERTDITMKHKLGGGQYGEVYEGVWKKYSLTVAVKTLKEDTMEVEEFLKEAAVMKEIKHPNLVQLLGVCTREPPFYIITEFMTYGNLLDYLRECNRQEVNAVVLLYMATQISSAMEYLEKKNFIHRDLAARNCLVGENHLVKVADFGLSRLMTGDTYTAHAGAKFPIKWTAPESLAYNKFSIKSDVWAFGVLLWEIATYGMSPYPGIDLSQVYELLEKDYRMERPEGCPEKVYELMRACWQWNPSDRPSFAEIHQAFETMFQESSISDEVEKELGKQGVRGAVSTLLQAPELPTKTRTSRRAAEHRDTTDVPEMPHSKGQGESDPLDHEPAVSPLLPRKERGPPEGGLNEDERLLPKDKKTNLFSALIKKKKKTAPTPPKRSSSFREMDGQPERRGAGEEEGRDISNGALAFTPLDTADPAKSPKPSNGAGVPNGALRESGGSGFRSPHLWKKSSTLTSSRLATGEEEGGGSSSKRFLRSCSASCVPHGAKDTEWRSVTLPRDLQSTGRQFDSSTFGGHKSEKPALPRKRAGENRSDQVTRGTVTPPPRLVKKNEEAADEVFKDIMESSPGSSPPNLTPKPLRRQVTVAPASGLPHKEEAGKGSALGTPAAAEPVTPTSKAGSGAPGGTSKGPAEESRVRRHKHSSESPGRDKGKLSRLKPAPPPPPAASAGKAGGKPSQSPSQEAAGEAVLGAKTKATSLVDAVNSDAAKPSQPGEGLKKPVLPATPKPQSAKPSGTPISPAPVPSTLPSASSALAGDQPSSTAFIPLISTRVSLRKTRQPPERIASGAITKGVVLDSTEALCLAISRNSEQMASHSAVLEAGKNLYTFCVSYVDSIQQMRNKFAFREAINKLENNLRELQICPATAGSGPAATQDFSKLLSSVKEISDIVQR

[10] = target: T7, Tyrosine-protein kinase ABL1; assay: Inhibition of ABL ACT labeling site in human Huh-7 cell lysate at 1 uM by KiNativ Profiling analysis relative to control; type: subcellular
[11] = target: T6, Tyrosine-protein kinase CSK; assay: Inhibition of CSK ACT labeling site in human Huh-7 cell lysate at 1 uM by KiNativ Profiling analysis relative to control; type: subcellular
Target sequence in this assay (P41240 2-450 limits assumed): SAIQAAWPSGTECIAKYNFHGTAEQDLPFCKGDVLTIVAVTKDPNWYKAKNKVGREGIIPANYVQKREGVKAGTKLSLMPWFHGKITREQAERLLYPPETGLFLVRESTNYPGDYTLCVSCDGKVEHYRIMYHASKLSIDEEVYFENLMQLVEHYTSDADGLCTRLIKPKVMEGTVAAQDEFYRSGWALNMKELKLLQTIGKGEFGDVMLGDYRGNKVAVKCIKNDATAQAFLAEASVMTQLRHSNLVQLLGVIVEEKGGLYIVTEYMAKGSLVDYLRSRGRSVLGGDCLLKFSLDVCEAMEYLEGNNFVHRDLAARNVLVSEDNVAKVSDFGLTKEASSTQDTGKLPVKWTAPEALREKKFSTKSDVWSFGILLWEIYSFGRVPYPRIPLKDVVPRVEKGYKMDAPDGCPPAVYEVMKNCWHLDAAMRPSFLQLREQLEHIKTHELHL

[12] = target: T5, Mitogen-activated protein kinase 14; assay: Inhibition of p38 alpha in human Huh-7 cell lysate at 1 uM by KiNativ Profiling analysis relative to control; type: subcellular
[13] = test system: BaF3; assay: Antiproliferative activity against parental mouse BaF3 cells harbouring Bcr/Abl assessed reduction in cell viability measured after 48 hrs by Celltiter-glo assay; type: functional, cell-based; settings: BaF3, 48 h
Method in brief: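 Cells were grown with serial dilutions of compound for 48 h, and viability was read by CellTiter-Glo. IC50 was derived from the dose–response curve. Parental Ba/F3 cells were grown in the presence of interleukin 3. The BCR-ABL line is BCR-ABL-dependent Ba/F3.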

[14] = target: T8, Mitogen-activated protein kinase kinase kinase 20 (Homo sapiens, UniProt Q9NYL2); assay: Inhibition of ZAK (unknown origin) Lys1 labeling site by KiNativ Profiling analysis
Target sequence in this assay (Q9NYL2 whole entry): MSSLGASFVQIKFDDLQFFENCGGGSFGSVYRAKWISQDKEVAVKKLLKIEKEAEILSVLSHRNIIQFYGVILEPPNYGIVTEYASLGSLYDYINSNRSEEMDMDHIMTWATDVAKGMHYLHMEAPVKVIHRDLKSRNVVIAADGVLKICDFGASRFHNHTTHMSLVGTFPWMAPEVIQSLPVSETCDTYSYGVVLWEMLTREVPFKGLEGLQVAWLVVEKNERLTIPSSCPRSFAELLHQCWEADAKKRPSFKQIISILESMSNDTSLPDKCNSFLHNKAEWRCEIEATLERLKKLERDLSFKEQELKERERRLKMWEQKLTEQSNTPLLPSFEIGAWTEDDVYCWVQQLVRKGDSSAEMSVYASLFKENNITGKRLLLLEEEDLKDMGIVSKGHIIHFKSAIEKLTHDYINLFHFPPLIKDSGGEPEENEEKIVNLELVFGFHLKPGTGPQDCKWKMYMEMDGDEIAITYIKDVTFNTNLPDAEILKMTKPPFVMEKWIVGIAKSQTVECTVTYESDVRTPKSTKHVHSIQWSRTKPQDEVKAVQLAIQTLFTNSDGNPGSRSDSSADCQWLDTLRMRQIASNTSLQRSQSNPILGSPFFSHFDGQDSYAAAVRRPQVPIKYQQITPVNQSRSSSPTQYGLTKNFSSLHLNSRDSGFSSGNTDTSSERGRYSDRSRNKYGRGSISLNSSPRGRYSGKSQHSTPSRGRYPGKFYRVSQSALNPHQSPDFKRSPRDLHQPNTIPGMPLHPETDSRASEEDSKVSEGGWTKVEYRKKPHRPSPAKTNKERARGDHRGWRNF

[15] = target: T8, Mitogen-activated protein kinase kinase kinase 20; assay: Inhibition of ZAK Lys1 labeling site in human Huh-7 cell lysate at 1 uM by KiNativ Profiling analysis relative to control; type: subcellular
Target sequence in this assay (Q9NYL2 2-800 limits assumed): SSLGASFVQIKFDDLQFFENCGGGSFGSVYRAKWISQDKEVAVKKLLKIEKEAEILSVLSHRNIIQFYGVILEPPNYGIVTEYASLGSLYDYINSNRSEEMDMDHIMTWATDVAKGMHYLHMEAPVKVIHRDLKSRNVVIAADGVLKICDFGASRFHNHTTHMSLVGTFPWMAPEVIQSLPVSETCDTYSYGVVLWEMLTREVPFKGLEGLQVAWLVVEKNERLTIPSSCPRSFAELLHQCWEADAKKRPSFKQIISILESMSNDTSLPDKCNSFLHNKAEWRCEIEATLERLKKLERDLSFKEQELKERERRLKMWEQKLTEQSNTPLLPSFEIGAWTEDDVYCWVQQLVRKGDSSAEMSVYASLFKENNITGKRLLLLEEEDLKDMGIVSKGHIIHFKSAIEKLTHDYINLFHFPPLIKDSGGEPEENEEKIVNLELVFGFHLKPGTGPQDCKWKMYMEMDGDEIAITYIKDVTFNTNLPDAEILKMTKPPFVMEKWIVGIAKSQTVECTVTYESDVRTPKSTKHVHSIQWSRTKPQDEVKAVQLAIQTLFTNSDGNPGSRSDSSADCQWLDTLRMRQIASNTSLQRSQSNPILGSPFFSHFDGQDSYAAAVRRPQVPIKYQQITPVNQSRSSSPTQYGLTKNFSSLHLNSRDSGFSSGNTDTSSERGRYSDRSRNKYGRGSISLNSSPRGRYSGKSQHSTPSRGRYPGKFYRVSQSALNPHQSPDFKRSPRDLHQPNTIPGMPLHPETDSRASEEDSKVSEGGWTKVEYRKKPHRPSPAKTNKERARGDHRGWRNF

SMILES | inhibition [1] [%] | inhibition [2] [%] | IC50 [3] [nM] | IC50 [4] [nM] | inhibition [5] | IC50 [6] [nM] | IC50 [7] [nM] | IC50 [8] [nM] | inhibition [9] [%] | inhibition [10] [%] | inhibition [11] [%] | inhibition [12] [%] | IC50 [13] [nM] | IC50 [14] [nM] | inhibition [15] [%]
Cc1ccc(C(=O)Nc2cc(N3CCN(C)CC3)cc(C(F)(F)F)c2)cc1Oc1ncnc2[nH]ccc12 | 73.6 | 29.3 | 177 | 465 |  |  |  |  |  |  |  |  |  |  | 
C[S+]([O-])c1ccc(-c2nc(-c3ccc(F)cc3)c(-c3ccncc3)[nH]2)cc1 (stereo not given) |  |  |  |  | inactive |  |  |  |  |  |  |  |  |  | 
CCN1CCN(Cc2ccc(NC(=O)c3ccc(C)c(OCc4cnc5[nH]ccc5c4OC)c3)cc2C(F)(F)F)CC1 | 89.4 | 59.6 | 49.4 | 150 |  | 8280 | 659 | 59 | > 80 | 96 | 84 | 97.3 | 39 |  | 
COc1c(/C=C/c2cc(C(=O)Nc3ccc(CN4CCC(N(C)C)C4)c(C(F)(F)F)c3)ccc2C)cnc2[nH]ccc12 (stereo not given) |  |  |  |  |  | 5470 | 140 | 25 | 47.5 | 66.6 | 75.6 | 85 | 10 |  | 
CCN1CCN(Cc2ccc(NC(=O)c3ccc(OC)c(Oc4ncnc5[nH]ccc45)c3)cc2C(F)(F)F)CC1 |  |  | 296 | 292 |  |  |  |  |  |  |  |  |  |  | 
CNC(=O)c1ccc(C)c(-n2c(C)cc(OCc3ccc(F)cc3F)c(Br)c2=O)c1 |  |  |  |  | inactive |  |  |  |  |  |  |  |  |  | 
CCN1CCN(Cc2ccc(NC(=O)c3cccc(Oc4ccnc5[nH]ccc45)c3)cc2C(F)(F)F)CC1 | > 80 | 75.6 | 23.8 | 119 |  | 7440 | 35.9 |  |  | > 96 |  | 85.8 | 10 |  | 
CCN1CCN(Cc2ccc(NC(=O)c3ccc(C)c(/C=C/c4cnc5[nH]ccc5c4OC)c3)cc2)CC1 |  |  |  |  |  | 7710 |  |  | > 80 | 96.3 |  |  | 10 |  | 
CCN1CCN(Cc2ccc(NC(=O)c3ccc(C)c(Oc4ccnc(C(=O)NC)c4)c3)cc2C(F)(F)F)CC1 |  |  |  |  |  |  | 69.6 |  |  |  |  | 93.1 |  | 447 | 82.7
CCN1CCN(c2ccc(NC(=O)c3ccc(C)c(CCc4cnc5[nH]ccc5c4OC)c3)cc2C(F)(F)F)CC1 |  |  |  |  |  | 9740 |  |  | 75.2 | 80.7 |  |  | 181 |  | 
COc1c(/C=C/c2cc(C(=O)Nc3cccc(C(C)(C)C#N)c3)ccc2C)cnc2[nH]ccc12 |  |  |  |  |  | 3300 |  | 25.1 | 71.5 | 62.2 | 75.7 |  | 10 | 103 | 95.8
COc1c(CCc2cc(C(=O)Nc3cc(-n4cnc(C)c4)cc(C(F)(F)F)c3)ccc2C)cnc2[nH]ccc12 |  |  |  |  |  | 4920 | 5.27 |  | 80.4 | 92.2 |  | 98.8 | 10 | 98.2 | 95.6
CCN1CCN(Cc2ccc(NC(=O)c3ccc(C)c(Oc4ccnc(NC)n4)c3)cc2C(F)(F)F)CC1 | > 85 | 77.7 | 26.5 | 165 |  | > 10000 | 45.8 |  |  | 74.6 |  | 95.4 | 85 | 546 | 89.6
CCN1CCN(Cc2ccc(NC(=O)c3cccc(/C=C/c4cnc5[nH]ccc5c4OC)c3)cc2C(F)(F)F)CC1 |  |  |  |  |  | 7100 |  |  | 82 | 89.6 |  |  | 10 | 396 | 75.3
Cc1cn(-c2cc(NC(=O)c3ccc(C)c(Oc4ccnc5[nH]ccc45)c3)cc(C(F)(F)F)c2)cn1 | 72 | -1.5 | 30.1 | 4490 | inactive |  |  |  |  |  |  |  |  |  | 
CCN1CCN(Cc2ccc(NC(=O)c3cccc(CCc4cnc5[nH]ccc5c4OC)c3)cc2C(F)(F)F)CC1 |  |  |  |  |  | > 10000 |  |  | 83 | 66.4 |  |  | 387 | 301 | 78
CCN1CCN(Cc2ccc(C(=O)Nc3cccc(CCc4cnc5[nH]ccc5c4OC)c3)cc2C(F)(F)F)CC1 |  |  |  |  |  | > 10000 | 555 |  | > 80 | 90.3 |  | 95.9 | 16 | 179 | 78.4
COc1c(/C=C/c2cc(C(=O)Nc3ccc(OC4CCN(C)CC4)c(C(F)(F)F)c3)ccc2C)cnc2[nH]ccc12 |  |  |  |  |  | 7570 | 63.6 |  | > 85 | 94.5 |  | 90.5 | 10 |  | 
CCN1CCN(Cc2ccc(C(=O)Nc3ccc(C)c(Oc4ccnc5[nH]ccc45)c3)cc2C(F)(F)F)CC1 |  |  |  |  | inactive |  | 19.5 |  |  |  |  | 88.4 |  |  | 
